# From ChEMBL document CHEMBL3244142, “Antifungal properties of 2-bromo-3-fluorosuccinic acid esters and related compounds” (1977)
# Tests used:
# [1] = system: Aspergillus niger; assay: Antifungal activity against Aspergillus niger ATCC 1004 at pH 5.6 after 5 days in presence of 10% beef serum; format: functional
# Outline: (§1)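 Agar-dilution MIC in Sabouraud dextrose agar at pH 5.6 or 7.0, with or without 10% beef serum. Plates were incubated at 28 °C for 5 days. MIC is the lowest concentration (µg/mL) giving 100% inhibition. Steps were 1 µg/mL up to 10, 2 µg/mL from 10–20, and 10 µg/mL from 20–100; 100 µg/mL was the top level, and no inhibition there is scored as >100.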
# [2] = system: Aspergillus niger; assay: Antifungal activity against Aspergillus niger ATCC 1004 at pH 7 after 5 days in absence of 10% beef serum; format: functional; outline: as §1
# [3] = system: Aspergillus niger; assay: Antifungal activity against Aspergillus niger ATCC 1004 at pH 7 after 5 days in presence of 10% beef serum; format: functional; outline: as §1
# [4] = system: Mucor mucedo; assay: Antifungal activity against Mucor mucedo ATCC 7941 at pH 5.6 after 5 days in absence of 10% beef serum; format: functional
# [5] = system: Mucor mucedo; assay: Antifungal activity against Mucor mucedo ATCC 7941 at pH 5.6 after 5 days in presence of 10% beef serum; format: functional
# [6] = system: Mucor mucedo; assay: Antifungal activity against Mucor mucedo ATCC 7941 at pH 7 after 5 days in absence of 10% beef serum; format: functional
# [7] = system: Mucor mucedo; assay: Antifungal activity against Mucor mucedo ATCC 7941 at pH 7 after 5 days in presence of 10% beef serum; format: functional
# [8] = system: Trichophyton mentagrophytes; assay: Antifungal activity against Trichophyton mentagrophytes ATCC 9129 at pH 5.6 after 5 days in absence of 10% beef serum; format: functional; outline: as §1
# [9] = system: Trichophyton mentagrophytes; assay: Antifungal activity against Trichophyton mentagrophytes ATCC 9129 at pH 5.6 after 5 days in presence of 10% beef serum; format: functional; outline: as §1
# [10] = system: Trichophyton mentagrophytes; assay: Antifungal activity against Trichophyton mentagrophytes ATCC 9129 at pH 7 after 5 days in absence of 10% beef serum; format: functional; outline: as §1
# [11] = system: Trichophyton mentagrophytes; assay: Antifungal activity against Trichophyton mentagrophytes ATCC 9129 at pH 7 after 5 days in presence of 10% beef serum; format: functional; outline: as §1
# [12] = system: Candida albicans; assay: Antifungal activity against Candida albicans ATCC 10231 at pH 5.6 after 5 days in absence of 10% beef serum; format: functional
# [13] = system: Candida albicans; assay: Antifungal activity against Candida albicans ATCC 10231 at pH 5.6 after 5 days in presence of 10% beef serum; format: functional
# [14] = system: Candida albicans; assay: Antifungal activity against Candida albicans ATCC 10231 at pH 7 after 5 days in absence of 10% beef serum; format: functional
# [15] = system: Candida albicans; assay: Antifungal activity against Candida albicans ATCC 10231 at pH 7 after 5 days in presence of 10% beef serum; format: functional
# [16] = system: Aspergillus niger; assay: Antifungal activity against Aspergillus niger ATCC 1004 at pH 5.6 after 5 days in absence of 10% beef serum; format: functional; outline: as §1
# [17] = system: Mucor mucedo; assay: Antifungal activity against Mucor mucedo ATCC 7941 at pH 7 after 20 h in absence of 10% beef serum; conditions: ATCC 7941, 20 h
# [18] = system: Mucor mucedo; assay: Antifungal activity against Mucor mucedo ATCC 7941 at pH 5.6 after 20 h in presence of 10% beef serum; conditions: ATCC 7941, 20 h
# [19] = system: Candida albicans; assay: Antifungal activity against Candida albicans ATCC 10231 at pH 7 after 20 h in absence of 10% beef serum; conditions: ATCC 10231, 20 h
# [20] = system: Candida albicans; assay: Antifungal activity against Candida albicans ATCC 10231 at pH 5.6 after 20 h in absence of 10% beef serum; conditions: ATCC 10231, 20 h
# [21] = system: Mucor mucedo; assay: Antifungal activity against Mucor mucedo ATCC 7941 at pH 7 after 20 h in presence of 10% beef serum; conditions: ATCC 7941, 20 h
# [22] = Aspergillus niger, ATCC 1004, 120 h, read-out: MIC
# [23] = Mucor mucedo, ATCC 7941, 120 h, read-out: MIC
# [24] = Trichophyton mentagrophytes, ATCC 9129, 120 h, read-out: MIC
# [25] = Candida albicans, ATCC 10231, 120 h, read-out: MIC
Structure (SMILES),MIC [3] [µg/mL],MIC [7] [µg/mL],MIC [9] [µg/mL],MIC [10] [µg/mL],MIC [16] [µg/mL],"MIC [1, 22] [µg/mL]","MIC [2, 22] [µg/mL]","MIC [4, 23] [µg/mL]","MIC [8, 24] [µg/mL]","MIC [11, 24] [µg/mL]","MIC [13, 25] [µg/mL]","MIC [15, 25] [µg/mL]",MIC [17] [µg/mL],MIC [18] [µg/mL],MIC [19] [µg/mL],MIC [20] [µg/mL],other results
COC(=O)C(Br)C(Br)C(=O)OC (racemic),40,14,4,4,14,,,,,,,,,,,,MIC [1]: 30 µg/mL; MIC [2]: 40 µg/mL; MIC [4]: 6 µg/mL; MIC [5]: 9 µg/mL; MIC [6]: 8 µg/mL; MIC [8]: 2 µg/mL; MIC [11]: 10 µg/mL; MIC [12]: 16 µg/mL; MIC [13]: 20 µg/mL; MIC [14]: 30 µg/mL; MIC [15]: 60 µg/mL
COC(=O)C(Br)C(Br)C(=O)OC (stereo in doubt),90,30,12,9,30,50,60,6,2,20,30,70,12,14,50,20,
COC(=O)[C@H](F)[C@@H](Br)C(=O)OC (relative stereo),,,,,,14,30,12,< 1,6,8,16,14,12,16,6,"MIC [3, 22]: 40 µg/mL; MIC [9, 24]: 3 µg/mL; MIC [10, 24]: 3 µg/mL; MIC [16, 22]: 12 µg/mL; MIC [21]: 20 µg/mL"
